{"source": "ChEMBL document CHEMBL2346664", "about": "“Synthesis, characterization and in vitro anticancer evaluation of novel 1,2,4-triazolin-3-one derivatives” (2013)", "assay_type_in_all_cases": "functional", "key": {"HCT-116": {"test_system": "HCT-116", "assay": "Growth inhibition of human HCT116 cells assessed as cell growth at 10 '-7 M after 48 hrs by sulforhodamine B assay", "details": "HCT-116, 48 h, read-out: Activity"}, "Malme-3M": {"test_system": "Malme-3M", "assay": "Growth inhibition of human MALME-3M cells assessed as cell growth at 10 '-8 M after 48 hrs by sulforhodamine B assay", "details": "read-out: Activity"}, "A549": {"test_system": "A549", "assay": "Growth inhibition of human A549 cells assessed as cell growth at 10 '-6 M after 48 hrs by sulforhodamine B assay", "details": "A549, 48 h, read-out: Activity", "procedure,_shortened": "(§1)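 Percent growth at each of the five concentrations of the 48 h continuous-exposure NCI SRB screen. Drug stocks were in DMSO at 400× the top final concentration and diluted in medium with gentamicin. Growth was calculated as [(Ti-Tz)/(C-Tz)]×100 when Ti ≥ Tz, or [(Ti-Tz)/Tz]×100 when Ti < Tz. Tz plates were fixed at drug addition; untreated wells served as control. Absorbance was read at 515 nm.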"}, "DU-145": {"test_system": "DU-145", "assay": "Growth inhibition of human DU145 cells assessed as growth inhibition at 10 uM after 48 hrs by sulforhodamine B assay", "details": "DU-145, 48 h, read-out: GI"}, "SNB-75": {"test_system": "SNB-75", "assay": "Growth inhibition of human SNB75 cells assessed as cell growth at 10 '-5 M after 48 hrs by sulforhodamine B assay", "details": "SNB-75, 48 h, read-out: Activity"}, "KM12 [1]": {"test_system": "KM12", "assay": "Growth inhibition of human KM12 cells assessed as cell growth at 10 '-8 M after 48 hrs by sulforhodamine B assay", "details": "KM12, 48 h, read-out: Activity"}, "K562": {"test_system": "K562", "assay": "Growth inhibition of human K562 cells assessed as cell growth at 10 '-5 M after 48 hrs by sulforhodamine B assay", "details": "K562, 48 h, read-out: Activity"}, "OVCAR-3 [2]": {"test_system": "OVCAR-3", "assay": "Growth inhibition of human OVCAR3 cells assessed as cell growth at 10 '-7 M after 48 hrs by sulforhodamine B assay", "details": "OVCAR-3, 48 h, read-out: Activity"}, "NCI-H522": {"test_system": "NCI-H522", "assay": "Growth inhibition of human NCI-H522 cells after 48 hrs by sulforhodamine B assay", "details": "NCI-H522, 48 h"}, "LOX IMVI": {"test_system": "LOX IMVI", "assay": "Growth inhibition of human LOXIMVI cells after 48 hrs by sulforhodamine B assay", "procedure,_shortened": "(§2)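 NCI 60-cell-line five-dose screen. Cells were plated at 5,000–40,000/well by doubling time and grown 24 h at 37 °C, 5% CO2. Time-zero plates were TCA-fixed. Drug from DMSO stock was tested at 0.01, 0.1, 1, 10 and 100 µM final for 48 h continuous exposure. Read-out was SRB at 515 nm. GI50 is the concentration giving 50% reduction in net protein increase versus untreated control.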"}, "[3]": {"assay": "Growth inhibition of human NCI-ADR-RES cells assessed as cell growth at 10 '-5 M after 48 hrs by sulforhodamine B assay", "details": "read-out: Activity"}, "[4]": {"assay": "Growth inhibition of human NCI-ADR-RES cells after 48 hrs by sulforhodamine B assay", "procedure,_shortened": "as §2"}, "MDA-MB-468": {"test_system": "MDA-MB-468", "assay": "Growth inhibition of human MDA-MB-468 cells assessed as growth inhibition at 10 uM after 48 hrs by sulforhodamine B assay", "details": "MDA-MB-468, 48 h, read-out: GI"}, "U-251 [5]": {"test_system": "U-251", "assay": "Growth inhibition of human U251 cells assessed as cell growth at 10 '-8 M after 48 hrs by sulforhodamine B assay", "details": "U-251, 48 h, read-out: Activity"}, "SNB-19": {"test_system": "SNB-19", "assay": "Growth inhibition of human SNB19 cells assessed as cell growth at 10 '-5 M after 48 hrs by sulforhodamine B assay", "details": "SNB-19, 48 h, read-out: Activity"}, "KM12 [6]": {"test_system": "KM12", "assay": "Growth inhibition of human KM12 cells assessed as cell growth at 10 '-5 M after 48 hrs by sulforhodamine B assay", "details": "KM12, 48 h, read-out: Activity"}, "OVCAR-4": {"test_system": "OVCAR-4", "assay": "Growth inhibition of human OVCAR4 cells assessed as cell growth at 10 '-7 M after 48 hrs by sulforhodamine B assay", "details": "OVCAR-4, 48 h, read-out: Activity"}, "MOLT-4 [7]": {"test_system": "MOLT-4", "assay": "Growth inhibition of human MOLT4 cells assessed as cell growth at 10 '-8 M after 48 hrs by sulforhodamine B assay", "details": "MOLT-4, 48 h, read-out: Activity"}, "MOLT-4 [8]": {"test_system": "MOLT-4", "assay": "Growth inhibition of human MOLT4 cells after 48 hrs by sulforhodamine B assay", "details": "MOLT-4, 48 h", "procedure,_shortened": "as §2"}, "UACC-62": {"test_system": "UACC-62", "assay": "Growth inhibition of human UACC62 cells assessed as cell growth at 10 '-7 M after 48 hrs by sulforhodamine B assay", "details": "UACC-62, 48 h, read-out: Activity"}, "HOP-62": {"test_system": "HOP-62", "assay": "Growth inhibition of human HOP62 cells assessed as growth inhibition at 10 uM after 48 hrs by sulforhodamine B assay", "details": "HOP-62, 48 h, read-out: GI"}, "OVCAR-3 [9]": {"test_system": "OVCAR-3", "assay": "Growth inhibition of human OVCAR3 cells after 48 hrs by sulforhodamine B assay", "details": "OVCAR-3, 48 h, read-out: LD50 (the source's name)"}, "RXF 393": {"test_system": "RXF 393", "assay": "Growth inhibition of human RXF393 cells assessed as cell growth at 10 '-8 M after 48 hrs by sulforhodamine B assay", "details": "RXF 393, 48 h, read-out: Activity"}, "U-251 [10]": {"test_system": "U-251", "assay": "Growth inhibition of human U251 cells after 48 hrs by sulforhodamine B assay", "details": "U-251, 48 h"}, "CAKI-1 [11]": {"test_system": "CAKI-1", "assay": "Growth inhibition of human CAKI-1 cells assessed as growth inhibition at 10 uM after 48 hrs by sulforhodamine B assay", "details": "CAKI-1, 48 h, read-out: GI", "procedure,_shortened": "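Percent growth inhibition from the single 10^-5 M NCI-60 screen, reported as 100 minus growth percent. Growth percent was measured after 48 h drug exposure at 37 °C, 5% CO2, using TCA fixation, SRB staining and absorbance at 515 nm, against untreated controls and time-zero plates.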"}, "CAKI-1 [12]": {"test_system": "CAKI-1", "assay": "Growth inhibition of human CAKI-1 cells assessed as cell growth at 10 '-8 M after 48 hrs by sulforhodamine B assay", "details": "CAKI-1, 48 h, read-out: Activity", "procedure,_shortened": "as §1"}, "HOP-92": {"test_system": "HOP-92", "assay": "Growth inhibition of human HOP92 cells assessed as cell growth at 10 '-8 M after 48 hrs by sulforhodamine B assay", "details": "HOP-92, 48 h, read-out: Activity"}, "T47D": {"test_system": "T47D", "assay": "Growth inhibition of human T47D cells assessed as cell growth at 10 '-5 M after 48 hrs by sulforhodamine B assay", "details": "read-out: Activity"}, "BT-549": {"test_system": "BT-549", "assay": "Growth inhibition of human BT549 cells assessed as cell growth at 10 '-6 M after 48 hrs by sulforhodamine B assay", "details": "BT-549, 48 h, read-out: Activity", "procedure,_shortened": "as §1"}, "SK-MEL-5": {"test_system": "SK-MEL-5", "assay": "Growth inhibition of human SK-MEL-5 cells after 48 hrs by sulforhodamine B assay", "details": "SK-MEL-5, 48 h"}, "[13]": {"details": "read-out: LD50 (the source's name)"}}}
{"smiles": "Cc1cc(=O)oc2cc(OCCn3c(C)nn(-c4ccc(Cl)cc4)c3=O)ccc12", "values": [{"measurement": "growth at 0.1 µM", "setting": "HCT-116", "value": 98, "unit": "%"}, {"measurement": "growth at 0.01 µM", "setting": "Malme-3M", "value": 105, "unit": "%"}, {"measurement": "growth at 1 µM", "setting": "A549", "value": 96, "unit": "%"}, {"measurement": "inhibition of growth at 10 µM", "setting": "DU-145", "value": 78.4, "unit": "%"}, {"measurement": "growth at 10 µM", "setting": "SNB-75", "value": 5, "unit": "%"}, {"measurement": "growth at 0.01 µM", "setting": "KM12 [1]", "value": 104, "unit": "%"}, {"measurement": "growth at 10 µM", "setting": "K562", "value": 23, "unit": "%"}, {"measurement": "growth at 0.1 µM", "setting": "OVCAR-3 [2]", "value": 110, "unit": "%"}, {"measurement": "GI50", "setting": "NCI-H522", "value": 3.85, "unit": "µM"}, {"measurement": "TGI", "setting": "NCI-H522", "value": 3.82, "unit": "µM"}, {"measurement": "CC50", "setting": "NCI-H522; [13]", "value": "> 1000", "unit": "nM"}, {"measurement": "GI50", "setting": "LOX IMVI", "value": 4.83, "unit": "µM"}, {"measurement": "TGI", "setting": "LOX IMVI", "value": "> 1000", "unit": "nM"}, {"measurement": "CC50", "setting": "LOX IMVI; [13]", "value": "> 1000", "unit": "nM"}, {"measurement": "growth at 10 µM", "setting": "[3]", "value": 10, "unit": "%"}, {"measurement": "GI50", "setting": "[4]", "value": 1640, "unit": "nM"}, {"measurement": "TGI", "setting": "[4]", "value": "> 1000", "unit": "nM"}, {"measurement": "CC50", "setting": "[4]; [13]", "value": "> 1000", "unit": "nM"}, {"measurement": "inhibition of growth at 10 µM", "setting": "MDA-MB-468", "value": 83.9, "unit": "%"}, {"measurement": "growth at 0.01 µM", "setting": "U-251 [5]", "value": 98, "unit": "%"}, {"measurement": "growth at 10 µM", "setting": "SNB-19", "value": 39, "unit": "%"}, {"measurement": "growth at 10 µM", "setting": "KM12 [6]", "value": 21, "unit": "%"}, {"measurement": "growth at 0.1 µM", "setting": "OVCAR-4", "value": 90, "unit": "%"}, {"measurement": "growth at 0.01 µM", "setting": "MOLT-4 [7]", "value": 104, "unit": "%"}, {"measurement": "GI50", "setting": "MOLT-4 [8]", "value": 4.71, "unit": "µM"}, {"measurement": "TGI", "setting": "MOLT-4 [8]", "value": "> 1000", "unit": "nM"}, {"measurement": "CC50", "setting": "MOLT-4 [8]; [13]", "value": "> 1000", "unit": "nM"}, {"measurement": "growth at 0.1 µM", "setting": "UACC-62", "value": 90, "unit": "%"}, {"measurement": "inhibition of growth at 10 µM", "setting": "HOP-62", "value": 72.7, "unit": "%"}, {"measurement": "CC50", "setting": "OVCAR-3 [9]", "value": "> 1000", "unit": "nM"}, {"measurement": "growth at 0.01 µM", "setting": "RXF 393", "value": 95, "unit": "%"}, {"measurement": "GI50", "setting": "U-251 [10]", "value": 4.18, "unit": "µM"}, {"measurement": "TGI", "setting": "U-251 [10]", "value": 7.23, "unit": "µM"}, {"measurement": "CC50", "setting": "U-251 [10]; [13]", "value": "> 1000", "unit": "nM"}, {"measurement": "inhibition of growth at 10 µM", "setting": "CAKI-1 [11]", "value": 80.5, "unit": "%"}, {"measurement": "growth at 0.01 µM", "setting": "CAKI-1 [12]", "value": 97, "unit": "%"}, {"measurement": "growth at 0.01 µM", "setting": "HOP-92", "value": 87, "unit": "%"}, {"measurement": "growth at 10 µM", "setting": "T47D", "value": 45, "unit": "%"}, {"measurement": "growth at 1 µM", "setting": "BT-549", "value": 89, "unit": "%"}, {"measurement": "GI50", "setting": "SK-MEL-5", "value": 8.48, "unit": "µM"}, {"measurement": "TGI", "setting": "SK-MEL-5", "value": "> 1000", "unit": "nM"}, {"measurement": "CC50", "setting": "SK-MEL-5; [13]", "value": "> 1000", "unit": "nM"}]}
